{"source": "PubChem BioAssay AID504365", "about": "(Broad Institute, 2011)", "note": "Calls of active or inactive are those of the source.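 How the source made its calls: active means fitted curve reaches 10% of the positive control caspase activation at or below the top valid tested dose; inactive means signal shifts the opposite way, plus the rest.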"}
{"system": "not listed separately", "test": "caspase-3/7 activation in Mel501 cells, dose response, orthogonal assay for A1 inhibitor project, cell-based, luminescence, dry powder, set 2 (AID 504365)", "settings": "Mel501 cells, caspase-3/7 Glo luminescence, 6 h; at 16 µM (top of the series)", "procedure,_shortened": "(§1)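 material = Mel501 human cell line, caspase-3/7 luminescence assay | amount = 2500 Mel501 cells per well | medium = RPMI-1640, 10% FBS, TSA | doses = pin-transferred compound | incubation = 6 h compound (37 °C, 5% CO2), then 1 h Caspase-Glo | technique = Caspase-Glo 3/7 luminescence | read-out basis = caspase activation from luminescence increase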"}
{"smiles": "CC1(C)CCC(c2ccc(Cl)cc2)=C(CN2CCN(c3ccc(C(=O)NS(=O)(=O)c4ccc(N[C@H](CCN5CCOCC5)CSc5ccccc5)c(S(=O)(=O)C(F)(F)F)c4)cc3)CC2)C1", "caspase activation": "0.95% (inactive)"}
{"system": "not listed separately", "test": "caspase-3/7 activation in Mel501 cells, dose response, orthogonal assay for A1 inhibitor project, cell-based, luminescence, dry powder, set 2 (AID 504365)", "settings": "Mel501 cells, caspase-3/7 Glo luminescence, 6 h; at 35 µM (top of the series)", "procedure,_shortened": "as §1"}
{"smiles": "CCn1c(=O)c([N+](=O)[O-])c(Sc2ccc(C)cc2)c2ccccc21", "caspase activation": "-0.736% (inactive)"}
{"smiles": "Cc1ccc(S(=O)(=O)c2c([N+](=O)[O-])c(=O)n(C)c3ccccc23)cc1", "caspase activation": "-0.501% (inactive)"}
{"smiles": "Cc1ccc(Sc2c(Sc3ccc(C)cc3)c3ccccc3n(Cc3ccccc3)c2=O)cc1", "caspase activation": "-1.23% (inactive)"}
{"smiles": "COc1nc2ccccc2c(Sc2ccc(C)cc2)c1[N+](=O)[O-]", "caspase activation": "-2.73% (inactive)"}
{"smiles": "COc1ccc(CCNc2nc(N3CCOCC3)nc(N3CCOCC3)n2)cc1OC", "caspase activation": "0.627% (inactive)"}
{"smiles": "COCCn1c(=O)c([N+](=O)[O-])c(Sc2ccc(C)cc2)c2ccccc21", "caspase activation": "-1.69% (inactive)"}
{"smiles": "Cc1ccc(Sc2c(Sc3ccc(C)cc3)c3ccccc3n(C)c2=O)cc1", "caspase activation": "-1.69% (inactive)"}
{"smiles": "O=c1[nH]c2ccccc2c(O)c1[N+](=O)[O-]", "caspase activation": "-2.05% (inactive)"}
{"smiles": "CCn1c(=O)c([N+](=O)[O-])c(Cl)c2ccccc21", "caspase activation": "2.55% (inactive)"}
{"smiles": "Cn1c(=O)c(Sc2ccccn2)c(Sc2ccccn2)c2ccccc21", "caspase activation": "-2.24% (inactive)"}
{"smiles": "COCCn1c(=O)c(Sc2ccc(C)cc2)c(Sc2ccc(C)cc2)c2ccccc21", "caspase activation": "-1.29% (inactive)"}
{"smiles": "COc1nc2ccccc2c(Cl)c1[N+](=O)[O-]", "caspase activation": "-1.96% (inactive)"}
{"smiles": "COc1c([N+](=O)[O-])c(=O)n(C)c2ccccc12", "caspase activation": "-0.501% (inactive)"}
{"smiles": "Cc1ccc(Sc2c([N+](=O)[O-])c(=O)n(Cc3ccccc3)c3ccccc23)cc1", "caspase activation": "-2.41% (inactive)"}
{"smiles": "COc1ccc(CCNc2nc(N3CCCC3)nc(N3CCCC3)n2)cc1OC", "caspase activation": "0.012% (inactive)"}
{"smiles": "Cn1c(=O)c([N+](=O)[O-])c(Sc2ccccn2)c2ccccc21", "caspase activation": "-1.77% (inactive)"}
{"smiles": "O=C(COc1ccc(Cl)cc1Cl)NNc1nc(N2CCOCC2)nc(N2CCOCC2)n1", "caspase activation": "-1.89% (inactive)"}
{"smiles": "CCn1c(=O)c(Sc2ccc(C)cc2)c(Sc2ccc(C)cc2)c2ccccc21", "caspase activation": "-1.83% (inactive)"}
{"smiles": "COCCn1c(=O)c([N+](=O)[O-])c(Cl)c2ccccc21", "caspase activation": "6.5% (inactive)"}
{"smiles": "Cc1ccc(Sc2c([N+](=O)[O-])c(=O)n(C)c3ccccc23)cc1", "caspase activation": "-1.78% (inactive)"}
{"smiles": "Cn1c(=O)c([N+](=O)[O-])c(S(C)(=O)=O)c2ccccc21", "caspase activation": "-1.8% (inactive)"}
{"smiles": "C/C(=N\\Nc1nc(N2CCCCC2)nc(N2CCCCC2)n1)c1ccc(F)cc1", "caspase activation": "-1.18% (inactive)"}
{"smiles": "COc1ccc(N2CCN(c3nc(NCCc4ccc(OC)c(OC)c4)nc(N4CCOCC4)n3)CC2)cc1", "caspase activation": "-1.94% (inactive)"}
{"system": "Mel501 cells, caspase-3/7 Glo luminescence, 6 h", "test": "caspase-3/7 activation in Mel501 cells, dose response, orthogonal assay for A1 inhibitor project, cell-based, luminescence, dry powder, set 2 (AID 504365)", "settings": "not given", "procedure,_shortened": "as §1"}
{"smiles": "O=c1c([N+](=O)[O-])c(Cl)c2ccccc2n1Cc1ccccc1", "AC10": "30.2 µM"}
{"smiles": "Cn1c(=O)c([N+](=O)[O-])c(Cl)c2ccccc21", "AC10": "> 35 µM (inactive)"}
{"smiles": "O=c1[nH]c2ccccc2c(Cl)c1[N+](=O)[O-]", "AC10": "> 35 µM (inactive)"}
